TCR CD3 inh: inhibitors of human TCR-CD3 interaction, primary screen, biochemical, fluorescence, TAMRA-labeled TCR probe | T-cell receptor (TCR) | inhibition, % at 9.4 µM | AID 651800, 2012 | 360,000 tested, 0.37% active; in the data active = inhibition above about 19%;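 also: recombinant mutant TCR 2C K166C tagged with TAMRA read by polarization; 0% = receptor in buffer alone and 100% = receptor with positive control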
PRMT1 inh: PRMT1 methyltransferase inhibitors, primary screen, biochemical, fluorescence polarization; recombinant PRMT1, activity-based probe fluorescence polarization; inhibition, % at 2.79 µM; Protein arginine N-methyltransferase 1 (Homo sapiens), Q99873; 370,000 tested, 1.3% active;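 active = inhibition above about 21% made by adding two undisclosed values, limit read from the data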
PAD4 FP inh: human PAD4 inhibitors, primary screen, biochemical, fluorescence polarization, 1536-well format; Protein-arginine deiminase type-4 (Homo sapiens), Q9UM07; 330,000 tested, 0.41% active; inhibition, % at 6.36 µM; recombinant PAD4, RCA probe fluorescence polarization; AID 485272, 2010;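 active = percent inhibition above a cutoff equal to the mean of all tested compounds plus 3 SD, cut at about 15% in these data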;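 also: 0% = PAD4 with RCA probe and DMSO and 100% = probe without PAD4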
SIAE primary: human SIAE inhibitors, primary screen, biochemical, fluorescence polarization, FP-Rh probe, 1536-well HTS | AID 1053197, 2014 | inhibition, % at 9.66 µM | 370,000 tested, 0.69% active | SIAE FP-Rh probe binding | Sialate O-acetylesterase (Homo sapiens), Q9HAT2;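 active = inhibition above a cutoff: mean of compounds within the control limits plus 3 SD of those, cut at about 17% in these data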;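 also: 0% = plate median of compound wells and 100% = probe without SIAE protein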
Target sequence (Q9HAT2 whole entry, looked up): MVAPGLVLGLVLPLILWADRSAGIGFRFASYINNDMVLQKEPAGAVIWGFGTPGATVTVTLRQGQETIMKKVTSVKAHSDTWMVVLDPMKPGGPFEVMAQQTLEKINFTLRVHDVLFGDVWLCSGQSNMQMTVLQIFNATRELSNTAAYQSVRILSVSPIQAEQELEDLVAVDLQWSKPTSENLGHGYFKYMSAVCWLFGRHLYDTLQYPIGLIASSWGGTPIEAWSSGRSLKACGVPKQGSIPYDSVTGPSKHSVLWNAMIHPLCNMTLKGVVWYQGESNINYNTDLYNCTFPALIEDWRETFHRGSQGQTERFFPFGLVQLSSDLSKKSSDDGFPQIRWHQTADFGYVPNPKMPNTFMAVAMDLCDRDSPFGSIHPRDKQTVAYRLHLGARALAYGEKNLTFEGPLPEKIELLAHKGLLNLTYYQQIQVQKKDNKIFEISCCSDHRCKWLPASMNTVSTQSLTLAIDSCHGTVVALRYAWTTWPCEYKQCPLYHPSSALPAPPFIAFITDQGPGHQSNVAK
HTRA1 inh: HTRA1 serine protease inhibitors, primary screen, biochemical, fluorescence polarization, HTS. inhibition, % at 5.96 µM. 340,000 tested, 0.5% active. recombinant HTRA1, FP-rhodamine activity-based probe; in the data active = inhibition above about 36%;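 also: 0% = enzyme with DMSO and 100% = wells lacking enzyme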
ABHD4 inh: ABHD4 inhibitors, primary screen, biochemical, fluorescence polarization, mouse. (Lyso)-N-acylphosphatidylethanolamine lipase (Mus musculus), Q8VD66. purified mABHD4, FP-Rh probe fluorescence polarization. inhibition, % at 8.92 µM. 370,000 tested, 0.54% active;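 active = inhibition exceeding the mean over every tested compound plus 3 SD, cut at about 30% in these data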;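 also: 0% = plate median of compound wells and 100% = S159A mutant with DMSO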
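Test system: mABHD4 protein; Read-out basis: % inhibition; Incubation: 45 min + 60 min at 25 °C; Repeats: single replicate; Technique: fluorescence polarization with parallel and perpendicular emission, 525/598 nm; Compound: 8.92 µM, single dose; Benchmarks: full inhibition S159A mutant plus DMSO, zero as sample-well median.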
PRMT1 confirm: PRMT1 methyltransferase inhibitors, confirmation, biochemical, fluorescence polarization, triplicate; shares compounds with PRMT1 inh; recombinant His-PRMT1, activity-based probe fluorescence polarization; inhibition, % at 2.79 µM; 3,300 tested, 42% active;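 active = mean inhibition across replicates above the hit cutoff derived for the earlier primary screen, cut at about 22% in these data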
Starred values were filed as active, the others as inactive. Sampled rows, rich in hits. Any-hit rate of the full collection: about 2.9%.

C=CCN1C(C(=O)OC)CN(Cc2cn(CCC3OCCO3)nn2)CCS1(=O)=O (centres undefined) was read as PRMT1 inh -0.5, SIAE primary 3.2 and ABHD4 inh -3.2.
For Cc1cccc(OCC(C)CN2CCC(C(O)(c3ccccc3)c3ccccc3)CC2)c1 (centres undefined) the results were PRMT1 inh -2.1, SIAE primary 7.5 and ABHD4 inh 1.2.
Screening CC(=O)Nc1ccc(S[C@@H](CCN2CC[C@H](C(C)(C)C)CCC2=O)c2ccccc2)cc1 returned TCR CD3 inh -0.7, PRMT1 inh 44.9*, PAD4 FP inh 12.1, SIAE primary -4.9, HTRA1 inh -74.8, ABHD4 inh -12.6 and PRMT1 confirm 60.6*.
For Cc1ccccc1OCC(=O)Nc1ccncc1 the results were TCR CD3 inh 13.3, PRMT1 inh 11.0, PAD4 FP inh 6.1, SIAE primary 8.7, HTRA1 inh -0.7 and ABHD4 inh -0.9.
CCO[C@H]1OC(C(N)=O)=C[C@@H](c2ccccc2)[C@@H]1CCCO was read as TCR CD3 inh 6.8, PRMT1 inh 73.1*, PAD4 FP inh 0.9, SIAE primary 1.6, HTRA1 inh 4.7, ABHD4 inh -1.7 and PRMT1 confirm -5.2.
`Cc1ccc(C(=O)C[n+]2cccc3ccccc32)cc1` gave TCR CD3 inh 6.3, PRMT1 inh -1.3, PAD4 FP inh -10.7, SIAE primary -1.4, HTRA1 inh -7.5 and ABHD4 inh 6.7.
For CC(C)(C)NC(=O)C(c1ccccc1)n1c(=O)c(-c2ccco2)nc2ccccc21 (centres undefined) the results were TCR CD3 inh -5.4, PRMT1 inh 26.1*, SIAE primary 2.3, ABHD4 inh -11.7 and PRMT1 confirm 16.1.
Screening O=C1C(O)=CC(=C(c2ccccc2)c2ccccc2)c2ccccc21 returned TCR CD3 inh 0.4, PRMT1 inh 41.8*, SIAE primary 8.0, HTRA1 inh 14.3, ABHD4 inh 25.9 and PRMT1 confirm 6.8.
Screening CCN(CC)S(=O)(=O)c1cccc(C(=O)N/N=C2\CCCC(=O)C2)c1 returned TCR CD3 inh -3.7, PRMT1 inh 45.9*, PAD4 FP inh -4.9, SIAE primary 4.7, HTRA1 inh 4.4, ABHD4 inh 0.6 and PRMT1 confirm -1.7.
`CC(=O)Nc1ccc(SCC(=O)c2cc(C)n(-c3ccccc3)c2C)cc1` gave TCR CD3 inh -0.1, PRMT1 inh 3.9, PAD4 FP inh 6.4, SIAE primary 10.4, HTRA1 inh -2.9 and ABHD4 inh 6.0.
Screening COc1ccc(N2C(=O)CC(N(CCc3ccc(OC)c(OC)c3)C(=S)Nc3ccccc3)C2=O)cc1 (centres undefined) returned TCR CD3 inh -2.0, PRMT1 inh 0.1, PAD4 FP inh 0.6, SIAE primary 2.4, HTRA1 inh -7.5 and ABHD4 inh 2.7.
`OCCn1c(-c2ccc(F)cc2)csc1=Nc1ccccc1` gave TCR CD3 inh -4.6, PRMT1 inh 42.0*, PAD4 FP inh -0.3, SIAE primary 8.2, HTRA1 inh 3.4, ABHD4 inh 5.0 and PRMT1 confirm 0.0.
`CCc1ccc(S(=O)(=O)/N=C2\C=C(NS(=O)(=O)c3ccccc3)C(=O)c3ccccc32)cc1` gave TCR CD3 inh -12.4, PRMT1 inh 5.6, SIAE primary -1.7, HTRA1 inh 7.2 and ABHD4 inh 27.7.
For Cc1cc(C)nc(N/N=C/C2=C(N3CCOCC3)C(=C\c3ccc(Cl)cc3)/CC2)n1 the results were TCR CD3 inh 1.1, PRMT1 inh 9.6, PAD4 FP inh -7.8, SIAE primary 5.7, HTRA1 inh 18.1 and ABHD4 inh 13.8.
`COc1ccccc1C1C2=C(N=C3SCC(=O)N31)c1ccccc1CC2` (centres undefined) gave TCR CD3 inh 7.1, PRMT1 inh 36.9*, PAD4 FP inh -0.7, SIAE primary -2.3, HTRA1 inh -2.0, ABHD4 inh -7.5 and PRMT1 confirm 1.2.
For CCOCCCNC(=O)c1cc2c(s1)-c1ccccc1SC2 the results were TCR CD3 inh 0.1, PRMT1 inh 40.2*, PAD4 FP inh 5.3, SIAE primary -14.8, HTRA1 inh -25.8, ABHD4 inh -13.8 and PRMT1 confirm 14.5.
`CCNc1sc(C(=O)c2cccs2)c(N)c1C#N` gave TCR CD3 inh -2.8, PRMT1 inh 29.2*, PAD4 FP inh -4.8, SIAE primary -2.6, HTRA1 inh -3.3, ABHD4 inh 3.5 and PRMT1 confirm 11.2.
`CC(=O)Nc1ccc2[nH]c(C)cc(=O)c2c1` gave TCR CD3 inh -1.9, PRMT1 inh 0.9, PAD4 FP inh 3.0, SIAE primary -2.2, HTRA1 inh 8.7 and ABHD4 inh 3.1.
For CC1(C)Oc2ccc(C(=O)NC3CCCC3)cc2NC1=O the results were PRMT1 inh -1.4, SIAE primary -2.1 and ABHD4 inh -1.5.
Cn1cnnc1SCC(=O)Nc1ccc(OC(F)F)cc1 was read as TCR CD3 inh -3.3, PRMT1 inh 0.4, PAD4 FP inh -6.0, SIAE primary -3.8, HTRA1 inh 3.7 and ABHD4 inh 1.0.
Screening COc1cc(/C=C2/C(=N)N3C(=NC2=O)SN=C3S(C)(=O)=O)ccc1OS(=O)(=O)c1ccccc1 returned PAD4 FP inh -3.2.
`Cc1ccc(C2c3sc(=O)[nH]c3SC3C4CC(C5C(=O)N(C(C)C(=O)O)C(=O)C45)C23)cc1` (centres undefined) gave TCR CD3 inh 6.2, PRMT1 inh 59.1*, PAD4 FP inh 9.5, SIAE primary 0.8, HTRA1 inh 4.2, ABHD4 inh 3.9 and PRMT1 confirm 20.5.
`CCOC(=O)C1=NOC(C(=O)NC2CCCC2)(C(=O)C2CC2)C1` (centres undefined) gave PRMT1 inh 2.5, SIAE primary 7.3 and ABHD4 inh 0.6.
`O=C(c1ccccc1)c1ccc(O)cc1O` gave TCR CD3 inh -19.8, PRMT1 inh 72.6*, PAD4 FP inh -6.2, SIAE primary -6.4, HTRA1 inh -11.9, ABHD4 inh -18.4 and PRMT1 confirm 42.3*.
COc1ccccc1Cc1c(-c2ccco2)nc2ccc(Br)cn12 was read as TCR CD3 inh 1.1, PRMT1 inh 31.4*, SIAE primary 13.2, ABHD4 inh 7.6 and PRMT1 confirm 26.2*.
